The source made the active and inactive calls.
What was measured:
[1] = system: SH-SY5Y; test: Neuroprotective activity against oxygen-glucose deprivation-induced toxicity in human SH-SY5Y cells assessed as increase in cell viability at 10 uM by MTT assay; assay type: functional
Summary of the method: (§1)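 SH-SY5Y cells were given one of two insults: H2O2-induced oxidative stress, with cell viability read by MTT, or oxygen glucose deprivation (OGD)-induced cell damage. Compounds were tested at 10 µM, and the result is expressed as percent neuroprotection.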

[2] = system: SH-SY5Y; test: Neuroprotection against H202-induced toxicity in human SH-SY5Y cells assessed as cytoprotection by MTT assay; assay type: functional, cell-based
Summary of the method: (§2)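 SH-SY5Y cells were exposed to H2O2 or to oxygen glucose deprivation (OGD) cytotoxicity. EC50 was defined as the concentration giving 50% protective effect relative to the control group. Values are averages of three independent experiments, given as mean ± SEM.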

[3] = system: SH-SY5Y; test: Neuroprotection against H202-induced oxidative stress in human SH-SY5Y cells assessed as increase in cell viability at 10 uM by MTT assay; assay type: functional; summary of the method: as §1
[4] = system: RAW264.7; test: Inhibition of LPS-induced NO production in mouse RAW264.7 cells assessed as NO production activity at 10 uM by Griess reagent based assay; assay type: functional
[5] = system: SH-SY5Y; test: Neuroprotection against oxygen-glucose deprivation-induced toxicity in human SH-SY5Y cells assessed as cytoprotection by MTT assay; assay type: functional, cell-based; summary of the method: as §2
[6] = system: SH-SY5Y; test: Neuroprotective activity against human SH-SY5Y cells assessed as Abeta42-induced cytotoxicity at 10 uM by MTT assay; assay type: functional
[7] = system: SH-SY5Y; test: Neuroprotective activity against human SH-SY5Y cells assessed as Abeta42-induced cytotoxicity at 1 uM by MTT assay; assay type: functional
[8] = system: SH-SY5Y; test: Neuroprotection against H202-induced oxidative stress in human SH-SY5Y cells assessed as increase in cell viability at 1 mM by MTT assay; assay type: functional
[9] = system: SH-SY5Y; test: Neuroprotective activity against oxygen-glucose deprivation-induced toxicity in human SH-SY5Y cells assessed as increase in cell viability at 1 mM by MTT assay; assay type: functional
[10] = system: SH-SY5Y; test: Neuroprotective activity against human SH-SY5Y cells assessed as Abeta42-induced cytotoxicity at 30 uM by MTT assay; assay type: functional

Compound | Activity [1] | EC50 [2] | Activity [3] | Residual NO production [4] | EC50 [5] | other results
CC(C)=CCc1c(OCC(=O)N2CCOCC2)ccc2ccc(=O)oc12 | 23.2% | 27.5 µM | 31.5% | 74.1% | > 100 µM | –
CC(C)(O)C1Cc2c(ccc3cc(-c4ccccc4F)c(=O)oc23)O1 (stereo not drawn) | 37.2% | 32.3 µM | 36.5% | 85.2% | 40.1 µM | –
CC(C)=CCc1c(OCC(=O)Nc2ccc(N3CCCC3)cn2)ccc2ccc(=O)oc12 | 58.2% | – | 45.2% | – | – | –
CC(C)=CCc1c(OCC(=O)Nc2ccc(N3CCCCC3)cc2)ccc2ccc(=O)oc12 | – | – | 12.5% | – | – | –
Cc1ccc(-c2cc3ccc4c(c3oc2=O)CC(C(C)(C)O)O4)cc1 (stereo not drawn) | – | – | 18.2% | – | – | –
CC(C)=CCc1c(OCC(=O)N2CCN(C(=O)OC(C)(C)C)CC2)ccc2ccc(=O)oc12 | 64.6% | 10.3 µM | 45.7% | 62.8% | 3.27 µM | inhibition at 10 µM [6]: 61.4%; inhibition at 1 µM [7]: 55.2%
CC(C)=CCc1c(OCC(=O)N2CCCCC2)ccc2ccc(=O)oc12 | – | – | 5.5% | – | – | –
CC(C)(O)C1Cc2c(ccc3cc(-c4ccc(F)cc4)c(=O)oc23)O1 (stereo not drawn) | 23.5% | – | 21.3% | – | – | –
CC(=O)N[C@@H](CS)C(=O)O [ACETYLCYSTEINE] | – | – | – | – | – | Activity [8]: 37.1%; Activity [9]: 84.3%
CC(C)=CCc1c(OCC(=O)Nc2ccc(N3CCCCC3)cn2)ccc2ccc(=O)oc12 | 16.8% | – | 32.7% | – | – | –
CC(C)=CCc1c(OCC(=O)N2CCCC2)ccc2ccc(=O)oc12 | 43.6% | 67.3 µM | 28% | 75.4% | 15.3 µM | –
CCN1CCN(C(=O)COc2ccc3ccc(=O)oc3c2CC=C(C)C)CC1 | 48% | 29.8 µM | 33.7% | 72.3% | 12.5 µM | –
CC(C)=CCc1c(OCC(=O)N2CCNCC2)ccc2ccc(=O)oc12 | 28.2% | – | 29.2% | – | – | –
CC(C)(O)C1Cc2c(ccc3cc(-c4ccccc4)c(=O)oc23)O1 (stereo not drawn) | 23.2% | – | 19.7% | – | – | –
CC(C)=CCc1c(OCC(=O)Nc2ccc(N3CCNCC3)cc2)ccc2ccc(=O)oc12 | 8.4% | – | 22.5% | – | – | –
CC(C)=CCc1c(OC(=O)NC2CCCCC2)ccc2ccc(=O)oc12 | – | – | 13% | – | – | –
COc1ccc2c(c1)c(CC(=O)O)c(C)n2C(=O)c1ccc(Cl)cc1 [INDOMETHACIN] | – | – | – | 53.2% | – | –
CC(C)=CCc1c(OCC(=O)Nc2ccc(N3CCNCC3)cn2)ccc2ccc(=O)oc12 | 49.4% | – | 44.5% | – | – | –
COc1ccc(CNC(=O)Oc2ccc3ccc(=O)oc3c2CC=C(C)C)cc1 | 35% | > 100 µM | 28.7% | 77.4% | 23.3 µM | –
CC(C)=CCc1c(OCC(=O)Nc2ccc(N3CCOCC3)cc2)ccc2ccc(=O)oc12 | 13.2% | – | 39.5% | – | – | –
COc1ccc2ccc(=O)oc2c1CC=C(C)C [OSTHOLE] | 28.6% | 33.3 µM | – | 85.6% | 26.4 µM | Activity [10]: 37.1%; Activity [7]: inactive
CC(C)(O)C1Cc2c(ccc3cc(-c4cccc(F)c4)c(=O)oc23)O1 (stereo not drawn) | 41.2% | 75.9 µM | 29% | 106.2% | 18.8 µM | –
CC(C)=CCc1c(OCC(=O)Nc2ccc(N3CCOCC3)cn2)ccc2ccc(=O)oc12 | 51.4% | 16.6 µM | 43.5% | 80.3% | 9.05 µM | –
COc1cccc(-c2cc3ccc4c(c3oc2=O)CC(C(C)(C)O)O4)c1 (stereo not drawn) | 42.8% | 30.4 µM | 31% | 73.3% | 13.3 µM | –
CC(C)=CCc1c(OCC(=O)Nc2ccc(N3CCCC3)cc2)ccc2ccc(=O)oc12 | 63.4% | 11.9 µM | 47.7% | 50.4% | 5.62 µM | inhibition at 10 µM [6]: 46.3%; inhibition at 1 µM [7]: 47.8%

Reference: ChEMBL document CHEMBL4699614, “Design, synthesis and biological evaluation of novel osthole-based derivatives as potential neuroprotective agents” (Bioorg Med Chem Lett, 2020)
